Type in all cases: functional
For assay [1], the system named is Bacillus subtilis. Put plainly: Compound was tested for antibacterial activity against Bacillus subtilis ATCC E6051. A digest of the protocol:
(§1)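 MICs were found by agar dilution. Test compounds were dissolved in water or in dimethyl sulfoxide, and the mixture was added to the agar before it set.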

Assay [2] concerns Bacillus cereus. Put plainly: Compound was tested for antibacterial activity against Bacillus cereus WSU-60. A digest of the protocol: as §1
The subject of assay [3] is Staphylococcus epidermidis. The assay can be described thus: Compound was tested for antibacterial activity against Staph. epidermidis ATCC 12228. The procedure, abridged: as §1
The subject of assay [4] is Staphylococcus aureus. The assay can be described thus: Compound was tested for antibacterial activity against Staphylococcus aureus ATCC 25923. A digest of the protocol:
as §1

For assay [5], the system named is Staphylococcus aureus. The assay can be described thus: Compound was tested for antibacterial activity against Staphylococcus aureus WSU-196E. The procedure, abridged: as §1
Assay [6] relates to Corynebacterium diphtheriae. Put plainly: Compound was tested for antibacterial activity against Corynebacterium diphtheria WSU. A digest of the protocol: as §1
Assay [7] relates to Streptococcus pyogenes. The assay can be described thus: Compound was tested for antibacterial activity against Strep. pyogenes ATCC 19615. The procedure, abridged:
as §1

The species entered for assay [8] is Rattus norvegicus. Put plainly: Compound was tested for effect of glycoside on superoxide production in rat heart sarcosomes. Details: unit not given here. A digest of the protocol:
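Male Sprague-Dawley rat ventricles were homogenized in 100 mM KCl, 5 mM histidine, pH 7.3. The microsomal (sarcosomal) pellet was taken at 100000g and resuspended in 0.15 M K3PO4, 1 mM EDTA, pH 7.4. Sarcosomes came from six rats prepared concurrently. Each 1 mL reaction held acetylated cytochrome c (38-53 nmol), 300-500 µg protein and 0.1 mM compound. NADPH started the reaction. A550 rise was followed at 37 °C and reported as mean ± SEM, N = 3, with an F test.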

Assay [9] relates to Staphylococcus aureus. The assay can be described thus: Compound was tested for antibacterial activity against Staphylococcus aureus ATCC 9144. The procedure, abridged: as §1

Values after ≈ are worked out from the molar mass of the structure shown.

For `NC1C(OCc2cc(O)c3c(c2)C(=O)c2cccc(O)c2C3=O)OC(O)C(O)C1O` (configuration not stated), the MIC was greater than 200 µg/mL in assay [1]; 200 µg/mL (≈ 479 µM) in [2]; 20 µg/mL (≈ 47.9 µM) in assay [3]; greater than 200 µg/mL in [4]; greater than 200 µg/mL in assay [5]; 100 µg/mL (≈ 240 µM) in assay [6]. Also, the MIC in assay [7] came to 10 µg/mL (≈ 24 µM); in assay [9], 50 µg/mL (≈ 120 µM). This molecule displayed an Activity in assay [8] of 10.1.

In the case of `NC1C(OCc2cc(O)c3c(c2O)C(=O)c2ccccc2C3=O)OC(O)C(O)C1O` (configuration not stated), the MIC in [1] was 50 µg/mL (≈ 120 µM); in assay [2], 50 µg/mL (≈ 120 µM); in assay [3], 20 µg/mL (≈ 47.9 µM); in assay [4], 100 µg/mL (≈ 240 µM); in assay [5], greater than 200 µg/mL; in [6], 100 µg/mL (≈ 240 µM). For the same molecule, the minimum inhibitory concentration (MIC) was found to be 10 µg/mL (≈ 24 µM) in assay [7] and 50 µg/mL (≈ 120 µM) in [9]. Also, the Activity in [8] was found to be 12.8.

Turning to `NC1C(OCc2ccc3c(c2O)C(=O)c2c(O)cccc2C3=O)OC(O)C(O)C1O` (configuration not stated), the MIC was determined as 50 µg/mL (≈ 120 µM) in assay [1]; 50 µg/mL (≈ 120 µM) in assay [2]; 50 µg/mL (≈ 120 µM) in [3]; 100 µg/mL (≈ 240 µM) in assay [4]; 200 µg/mL (≈ 479 µM) in assay [5]; 50 µg/mL (≈ 120 µM) in assay [6]. Besides, the minimum inhibitory concentration (MIC) in assay [7] worked out at 50 µg/mL (≈ 120 µM); in assay [9] it was 200 µg/mL (≈ 479 µM). The molecule further yielded an Activity in assay [8] of 10.5.

Take `NC1C(OCc2ccc3c(c2)C(=O)c2ccccc2C3=O)OC(O)C(O)C1O` (configuration not stated): the minimal inhibitory concentration (MIC) in [1] is greater than 200 µg/mL; in [2], greater than 200 µg/mL; in assay [3] it was 200 µg/mL (≈ 519 µM); in assay [4], greater than 200 µg/mL; in assay [5], greater than 200 µg/mL; in [6], greater than 200 µg/mL. In addition, the minimal inhibitory concentration (MIC) was 100 µg/mL (≈ 259 µM) in assay [7] and greater than 200 µg/mL in assay [9]. Also, the Activity in assay [8] is 2.31.

For `NC1C(OCc2ccc3c(c2O)C(=O)c2ccccc2C3=O)OC(O)C(O)C1O` (configuration not stated), the minimum inhibitory concentration (MIC) in assay [1] is 50 µg/mL (≈ 125 µM); in [2], 100 µg/mL (≈ 249 µM); in assay [3], 20 µg/mL (≈ 49.8 µM); in assay [4] it was 200 µg/mL (≈ 498 µM); in assay [5] it was 200 µg/mL (≈ 498 µM); in assay [6] it was 100 µg/mL (≈ 249 µM). The minimal inhibitory concentration (MIC) in assay [7] stood at 20 µg/mL (≈ 49.8 µM); in assay [9], 200 µg/mL (≈ 498 µM). Further, the Activity in [8] is given as 5.49.

As for `COc1cccc2c1C(=O)c1c(O)c3c(c(O)c1C2=O)C[C@@](O)(C(C)=O)C[C@@H]3O[C@H]1C[C@H](N)[C@H](O)[C@H](C)O1` [DAUNORUBICIN], the minimal inhibitory concentration (MIC) is less than 5 µg/mL in assay [1]; less than 5 µg/mL in assay [2]; less than 5 µg/mL in [3]; 20 µg/mL (≈ 37.9 µM) in [4]; less than 5 µg/mL in assay [5]; less than 5 µg/mL in assay [6]. The MIC in assay [7] and in [9] was less than 5 µg/mL in each case. This molecule displayed an Activity in assay [8] of 2.76.

As to `COc1cccc2c1C(=O)c1c(O)c3c(c(O)c1C2=O)C[C@@](O)(C(=O)CO)C[C@@H]3O[C@H]1C[C@H](N)[C@H](O)[C@H](C)O1` [DOXORUBICIN], the minimal inhibitory concentration (MIC) in assay [1] was 20 µg/mL (≈ 36.8 µM); in assay [2] it was 10 µg/mL (≈ 18.4 µM); in [3], less than 5 µg/mL; in assay [4], 200 µg/mL (≈ 368 µM); in [5] it was 10 µg/mL (≈ 18.4 µM); in assay [6], 20 µg/mL (≈ 36.8 µM). Moreover, the minimal inhibitory concentration (MIC) in [7] was less than 5 µg/mL; in [9], 20 µg/mL (≈ 36.8 µM).

The MIC is the lowest concentration that inhibits growth of the organism.

The record behind these values is ChEMBL document CHEMBL1123433, “Synthesis of anthraquinonyl glucosaminosides and studies on the influence of aglycone hydroxyl substitution on superoxide generation, DNA binding, and antimicrobial properties” (J Med Chem, 1986).
